Assay results: ChEMBL document CHEMBL4819027, “Design, synthesis and biological evaluation of novel 2-(4-(1H-indazol-6-yl)-1H-pyrazol-1-yl)acetamide derivatives as potent VEGFR-2 inhibitors” (Eur J Med Chem, 2021)
Activity calls are given as the source filed them. No cut-off for these calls is given here.

Legend:
[1] = test system: HGC-27; assay: Induction of apoptosis in human HGC-27 cells assessed as early apoptotic cells level at 1 uM incubated for 24 hrs by propidium iode and annexin V-FITC staining based flow cytometry (reference value: 1.48%); type: functional
How it was run: (§1)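 HGC-27 cells (1.0 × 10⁶ per 60 mm dish) were treated 24 h with 0.1% DMSO or compound (0.1, 0.5, 1 μM). Cells were stained with Annexin V-FITC in HEPES/NaCl/CaCl₂ binding buffer (pH 7.4) for 15 min at room temperature, then with PI for 10 min. About 10 000 events were acquired by flow cytometry to give viable, early apoptotic, late apoptotic and necrotic fractions.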

[2] = test system: HGC-27; assay: Antimigratory activity against human HGC-27 cells assessed as number of migration cells at 0.1 uM measured after 24 hrs by transwell migration assay (reference value: 320); type: functional
[3] = test system: HGC-27; assay: Induction of apoptosis in human HGC-27 cells assessed as viable cells level at 0.1 uM incubated for 24 hrs by propidium iode and annexin V-FITC staining based flow cytometry (reference value: 96.0%); type: functional; how it was run: as §1
[4] = molecular target: T1, Vascular endothelial growth factor receptor 2 (Homo sapiens, UniProt P35968); assay: Inhibition of VEGFR2 in human HGC-27 cells assessed as downregulation of Akt phosphorylation at […] at 0.1 to 1 uM after 24 hrs by Westernblot analysis; type: cell-based; details: dose 0.1-1 µM
How it was run: (§2)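 HGC-27 cells (1.0 × 10⁶ per 60 mm dish) were treated 24 h with 0.1% DMSO or compound (0.1, 0.5, 1 μM). RIPA lysates with phosphatase inhibitor were quantified by BCA and resolved on 8–12% SDS-PAGE onto nitrocellulose. Blots were probed for p-VEGFR-2 (Tyr1175), p-PI3K (Tyr607), p-AKT (Thr308) and p-mTOR (Ser2448), with ECL detection and densitometry; mean ± SEM.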

[5] = test system: HGC-27; assay: Induction of apoptosis in human HGC-27 cells assessed as necrotic cells level at 1 uM incubated for 24 hrs by propidium iode and annexin V-FITC staining based flow cytometry (reference value: 1.64%); type: functional; how it was run: as §1
[6] = test system: HUVEC; assay: Antiangiogenic activity against HUVEC cells assessed as reduction in VEGF-induced tube length at 1 to 10 uM incubated for 12 hrs by matrigel-based assay; type: functional, cell-based; details: Homo sapiens, dose 1-10 µM
How it was run: (§3)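 HUVECs at 4 × 10⁵ cells/mL seeded on Matrigel that had been polymerized 1 h at 37 °C. Cells were stimulated with 20 ng/mL VEGF and treated with compound (1, 2.5, 5 and 10 μM) or 0.1% DMSO vehicle for 12 h at 37 °C. Tubes were imaged by inverted microscopy. Tube length, surface area and branch points were quantified as pixel area.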

[7] = test system: HT-29; assay: Antiproliferative activity against human HT-29 cells assessed as cell growth inhibition after 72 hrs by MTT assay; type: functional, cell-based; details: HT-29, 72 h
How it was run: (§4)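 Log-phase cells were seeded at 5 × 10³ per well and attached 24 h. HT-29 and GES-1 were grown in DMEM-based medium, A549/HepG2/HGC-27 in RPMI-1640, HUVEC in ECM with ECGS; all media had 10% FBS. Cells were exposed to graded compound concentrations for 72 h at 37 °C. MTT (5 mg/mL stock) was added for 4 h, formazan dissolved in DMSO, and A490 read. IC50 was obtained by nonlinear sigmoidal regression; mean ± S.E. of three experiments.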

[8] = test system: HGC-27; assay: Induction of intracellular ROS generation in human HGC-27cells incubated for 24 hrs by DCFH-DA staining-based flow cytometric analysis; type: functional, cell-based; details: dose 0.1-1 µM
How it was run: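 HGC-27 cells (5.0 × 10⁵ per well) were treated 24 h with compound (0.1, 0.5, 1 μM) or 0.1% DMSO. Harvested cells were loaded with 10 μM DCFH-DA in PBS for 20 min at 37 °C. Green fluorescence intensity was measured by flow cytometry.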

[9] = test system: HGC-27; assay: Induction of apoptosis in human HGC-27 cells assessed as viable cells level at 0.5 uM incubated for 24 hrs by propidium iode and annexin V-FITC staining based flow cytometry (reference value: 96.0%); type: functional; how it was run: as §1
[10] = test system: HepG2; assay: Antiproliferative activity against human HepG2 cells assessed as cell growth inhibition after 72 hrs by MTT assay; type: functional, cell-based; details: HepG2, 72 h; how it was run: as §4
[11] = molecular target: T1, Vascular endothelial growth factor receptor 2; assay: Inhibition of VEGFR2 (unknown origin) incubated for 10 mins followed by kinase substrate addition and measured after 30 mins by caliper mobility shift assay
[12] = test system: HGC-27; assay: Antiinvasive activity against human HGC-27 cells assessed as reduction in cell invasion at 0.1 to 1 measured after 24 hrs by transwell invasion assay; type: functional, cell-based
How it was run: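 Transwell inserts (12 μm pore) were precoated with Matrigel. HGC-27 cells at 5 × 10⁵ cells/mL were placed in the upper well in serum-free medium with compound (0.1, 0.5, 1 μM). The lower chamber held RPMI-1640 with 10% FBS. After 24 h at 37 °C, invaded cells were methanol-fixed and stained with 0.1% crystal violet. Cells were counted in three random fields; three independent experiments, mean ± SD.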

[13] = test system: A549; assay: Antiproliferative activity against human A549 cells assessed as cell growth inhibition after 72 hrs by MTT assay; type: functional, cell-based; details: A549, 72 h; how it was run: as §4
[14] = test system: HGC-27; assay: Antiproliferative activity against human HGC-27 cells assessed as cell growth inhibition after 72 hrs by MTT assay; type: functional, cell-based; details: HGC-27, 72 h; how it was run: as §4
[15] = test system: HGC-27; assay: Inhibition of cell migration at human HGC-27 cells in 0.1 to 1 uM measured up to 24 hrs by microscopic based wound healing assay; type: functional; details: dose 0.1-1 µM, time hrs <=24, TDE = time-dependent effect
How it was run: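 HGC-27 grown to 80–90% confluence in 6-well plates, serum-starved 12 h, scratched with 200 µL tip (~1 mm lane). Washed, then given complete medium alone or with compound (0.1, 0.5, 1 µM) or sorafenib positive control. Imaged by inverted microscope at 0, 6 and 24 h; relative scratch closure quantified; mean ± SD, three independent experiments.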

[16] = test system: HGC-27; assay: Induction of apoptosis in human HGC-27 cells assessed as necrotic cells level at 0.5 uM incubated for 24 hrs by propidium iode and annexin V-FITC staining based flow cytometry (reference value: 1.64%); type: functional; how it was run: as §1
[17] = test system: HGC-27; assay: Inhibition of colony formation in human HGC-27 cells after 12 days by crystal violet staining based assay; type: functional, cell-based; details: dose 0.1-1 µM, time 12.0 day
How it was run: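 HGC-27 cells (500/well, 6-well plates) attached 24 h at 37 °C, then kept 12 days in medium with compound (0.1, 0.5, 1 µM), 0.1% DMSO vehicle or 5 µM sorafenib. Washed with cold PBS, methanol-fixed, stained 0.1% crystal violet 30 min; colonies >50 cells photographed and counted.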

[18] = test system: HGC-27; assay: Induction of apoptosis in human HGC-27 cells assessed as total apoptotic cells level at 0.1 uM incubated for 24 hrs by propidium iode and annexin V-FITC staining based flow cytometry; type: functional; how it was run: as §1
[19] = test system: HUVEC; assay: Antiangiogenic activity against HUVEC cells assessed as reduction in VEGF-induced total branching points at 1 to 10 uM incubated for 12 hrs by matrigel-based assay; type: functional, cell-based; details: Homo sapiens, dose 1-10 µM; how it was run: as §3
[20] = test system: HUVEC; assay: Cytotoxicity against human HUVEC cells assessed as inhibition of cell growth incubated for 72 hrs by MTT assay; type: cell-based; how it was run: as §4
[21] = molecular target: T1, Vascular endothelial growth factor receptor 2; assay: Inhibition of VEGFR2 in human HGC-27 cells assessed as downregulation of PI3K phosphorylation at Tyr607 at 0.1 to 1 uM after 24 hrs by Westernblot analysis; type: cell-based; details: dose 0.1-1 µM; how it was run: as §2

T1 sequence (P35968 whole entry): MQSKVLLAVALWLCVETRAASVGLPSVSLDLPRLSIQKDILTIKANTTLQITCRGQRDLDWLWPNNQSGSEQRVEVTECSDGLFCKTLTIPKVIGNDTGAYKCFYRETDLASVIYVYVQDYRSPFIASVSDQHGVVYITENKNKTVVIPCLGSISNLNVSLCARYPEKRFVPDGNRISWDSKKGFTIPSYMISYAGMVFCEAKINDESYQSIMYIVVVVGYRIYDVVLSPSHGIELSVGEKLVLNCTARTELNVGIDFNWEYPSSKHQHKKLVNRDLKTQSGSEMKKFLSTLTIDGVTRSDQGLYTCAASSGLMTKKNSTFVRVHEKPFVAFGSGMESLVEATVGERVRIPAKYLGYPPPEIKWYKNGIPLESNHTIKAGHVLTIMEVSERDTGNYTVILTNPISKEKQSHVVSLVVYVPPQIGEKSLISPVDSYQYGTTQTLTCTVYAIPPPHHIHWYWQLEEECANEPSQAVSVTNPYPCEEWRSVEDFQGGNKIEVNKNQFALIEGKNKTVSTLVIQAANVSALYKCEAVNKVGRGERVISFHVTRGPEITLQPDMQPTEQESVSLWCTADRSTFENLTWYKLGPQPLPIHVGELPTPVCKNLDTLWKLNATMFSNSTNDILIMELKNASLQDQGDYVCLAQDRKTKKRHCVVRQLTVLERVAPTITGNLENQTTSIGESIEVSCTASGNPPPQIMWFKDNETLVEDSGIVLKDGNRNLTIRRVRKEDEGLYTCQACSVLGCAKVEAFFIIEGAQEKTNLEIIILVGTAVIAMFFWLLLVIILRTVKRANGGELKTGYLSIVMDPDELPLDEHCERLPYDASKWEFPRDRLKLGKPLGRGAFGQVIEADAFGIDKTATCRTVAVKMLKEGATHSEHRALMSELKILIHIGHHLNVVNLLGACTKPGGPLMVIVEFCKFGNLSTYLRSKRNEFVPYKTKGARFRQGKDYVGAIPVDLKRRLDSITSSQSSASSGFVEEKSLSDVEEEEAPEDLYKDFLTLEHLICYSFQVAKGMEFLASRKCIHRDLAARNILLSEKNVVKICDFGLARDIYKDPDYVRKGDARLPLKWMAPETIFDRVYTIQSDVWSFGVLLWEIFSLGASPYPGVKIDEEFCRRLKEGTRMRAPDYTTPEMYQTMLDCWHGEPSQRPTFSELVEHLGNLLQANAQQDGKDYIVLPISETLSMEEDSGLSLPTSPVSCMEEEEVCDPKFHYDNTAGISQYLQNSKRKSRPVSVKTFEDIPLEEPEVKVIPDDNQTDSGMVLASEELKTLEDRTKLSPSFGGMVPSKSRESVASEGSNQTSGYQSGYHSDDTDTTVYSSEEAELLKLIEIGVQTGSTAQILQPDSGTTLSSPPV

**Q.** Which results are given for CC(=O)Nc1n[nH]c2cc(-c3cnn(CC(=O)Nc4ccc(C)c(C(F)(F)F)c4)c3)ccc12?
**A.** Activity [1]: 11.8%; Activity [2]: 212; Activity [3]: 90.5%; inhibition [4]: Active; Activity [5]: 9.59%; Activity [6]: Active; IC50 [7]: 2.97 µM; Activity [8]: Dose-Dependent Effect; Activity [9]: 69.7%; IC50 [10]: 15 µM; IC50 [11]: 0.0016 µM; inhibition [12]: Dose-Dependent Effect; IC50 [13]: 4.31 µM; IC50 [14]: 0.36 µM; inhibition [15]: Tde; Activity [16]: 10.8%; inhibition [17]: Dose-Dependent Effect; Activity [18]: 7.42%; Activity [19]: Active; IC50 [20]: 7.15 µM; inhibition [21]: Active
